The compounds below were run against Phosphatidylinositol 3-kinase regulatory subunit alpha/4,5-bisphosphate 3-kinase catalytic subunit beta isoform (Homo sapiens, UniProt P27986+P42338) (assay: Inhibition of recombinant human full-length N-terminal His6-tagged p110beta/human recombinant full-length untagged p85alpha expressed in baculovirus infected Sf21 insect cells using PIP2 as substrate after 30 mins in presence of ATP at 2xKm concentration by TR-FRET assay).
Summary of the method: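 Class I PI3K isoforms assayed in vitro for kinase inhibition with ATP at 2Km steady-state concentration; IC50 values averaged over at least 2 determinations.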

Chain of Phosphatidylinositol 3-kinase regulatory subunit alpha/4,5-bisphosphate 3-kinase catalytic subunit beta isoform (P27986 whole entry, canonical isoform): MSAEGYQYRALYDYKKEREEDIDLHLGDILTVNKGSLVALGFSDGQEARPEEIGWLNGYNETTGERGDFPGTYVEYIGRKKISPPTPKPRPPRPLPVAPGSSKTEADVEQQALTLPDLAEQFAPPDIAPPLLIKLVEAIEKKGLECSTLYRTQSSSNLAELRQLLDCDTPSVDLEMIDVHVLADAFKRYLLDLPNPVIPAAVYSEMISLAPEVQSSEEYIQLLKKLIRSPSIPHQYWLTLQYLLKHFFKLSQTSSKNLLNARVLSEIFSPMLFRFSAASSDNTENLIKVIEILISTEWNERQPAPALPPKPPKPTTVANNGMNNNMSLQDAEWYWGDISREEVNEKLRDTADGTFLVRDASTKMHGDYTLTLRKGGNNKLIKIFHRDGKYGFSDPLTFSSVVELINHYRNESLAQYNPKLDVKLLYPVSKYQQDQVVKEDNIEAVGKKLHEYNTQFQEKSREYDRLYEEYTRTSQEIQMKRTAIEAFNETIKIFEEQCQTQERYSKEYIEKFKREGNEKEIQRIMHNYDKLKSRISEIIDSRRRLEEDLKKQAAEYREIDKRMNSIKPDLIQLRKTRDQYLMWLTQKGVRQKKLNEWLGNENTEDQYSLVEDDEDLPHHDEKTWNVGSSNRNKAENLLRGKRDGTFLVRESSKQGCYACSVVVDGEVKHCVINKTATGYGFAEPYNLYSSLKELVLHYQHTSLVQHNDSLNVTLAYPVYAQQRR
Chain of Phosphatidylinositol 3-kinase regulatory subunit alpha/4,5-bisphosphate 3-kinase catalytic subunit beta isoform (P42338 whole entry, canonical isoform): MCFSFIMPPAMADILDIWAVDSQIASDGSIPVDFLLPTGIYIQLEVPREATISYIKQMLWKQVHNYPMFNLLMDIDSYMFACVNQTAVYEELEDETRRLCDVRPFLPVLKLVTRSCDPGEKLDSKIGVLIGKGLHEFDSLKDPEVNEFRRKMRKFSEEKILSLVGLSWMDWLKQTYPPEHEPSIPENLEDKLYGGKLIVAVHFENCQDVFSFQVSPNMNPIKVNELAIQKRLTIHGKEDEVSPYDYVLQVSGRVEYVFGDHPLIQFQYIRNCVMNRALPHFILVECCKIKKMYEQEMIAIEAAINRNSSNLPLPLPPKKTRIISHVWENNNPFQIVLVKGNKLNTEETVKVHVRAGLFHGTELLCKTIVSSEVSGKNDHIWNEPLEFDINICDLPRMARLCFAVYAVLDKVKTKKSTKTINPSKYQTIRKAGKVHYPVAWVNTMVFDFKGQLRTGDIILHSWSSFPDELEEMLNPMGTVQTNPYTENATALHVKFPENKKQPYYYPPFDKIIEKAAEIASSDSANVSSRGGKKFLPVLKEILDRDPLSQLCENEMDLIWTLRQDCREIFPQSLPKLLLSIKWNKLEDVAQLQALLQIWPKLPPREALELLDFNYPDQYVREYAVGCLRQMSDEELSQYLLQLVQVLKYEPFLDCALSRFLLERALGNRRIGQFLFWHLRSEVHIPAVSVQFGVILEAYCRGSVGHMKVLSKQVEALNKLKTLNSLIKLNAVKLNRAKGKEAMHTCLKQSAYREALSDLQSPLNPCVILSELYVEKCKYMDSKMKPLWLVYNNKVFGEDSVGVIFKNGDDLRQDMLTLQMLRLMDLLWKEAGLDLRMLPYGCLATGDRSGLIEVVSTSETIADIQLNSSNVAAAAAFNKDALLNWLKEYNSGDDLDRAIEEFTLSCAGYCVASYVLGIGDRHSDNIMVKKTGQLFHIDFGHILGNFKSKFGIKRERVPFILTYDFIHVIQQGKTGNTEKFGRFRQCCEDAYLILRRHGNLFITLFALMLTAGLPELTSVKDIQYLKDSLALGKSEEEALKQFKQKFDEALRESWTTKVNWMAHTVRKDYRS

Row | IC50 | Structure (SMILES)
1 | 30 nM | Cc1nc2c(-c3nnc[nH]3)cc(-c3ccnc(C(F)F)c3)cc2n1-c1ccnc2c(F)ccc(F)c12 [US10227350, Compound 43]
2 | 10 nM | Cc1nc2c(-c3nnc[nH]3)cc(-c3ccnc(N)c3)cc2n1-c1ccnc2c(F)ccc(F)c12 [US10227350, Compound 104]
3 | 4 nM | Cc1nc2c(-c3nnc[nH]3)cc(-c3ccnc(C#N)c3)cc2n1-c1ccnc2c(F)ccc(F)c12 [US10227350, Compound 113]
4 | 6 nM | Cc1nc2c(-c3nnc[nH]3)cc(-c3ccncc3)cc2n1-c1ccnc2c(F)ccc(F)c12 [US10227350, Compound 140]
5 | 7 nM | Cc1nc2c(-c3nnc[nH]3)cc(-c3ccnc(Cl)c3)cc2n1-c1ccnc2c(F)ccc(F)c12 [US10227350, Compound 158]

The next lines start with the compound.

Row | Structure (SMILES) | IC50
6 | Clc1cccc2c(-n3cnc4c(-c5nnc[nH]5)cc(-c5ccncc5)cc43)ccnc12 | 5 nM
7 | Clc1cccc2c(-n3cnc4c(-c5nnc[nH]5)cc(N5CCOCC5)cc43)ccnc12 [US10214519, Example 111] | 3 nM
8 | Cc1nc2c(-c3nnc[nH]3)cc(-c3cc(N)ncc3F)cc2n1-c1ccnc2c(F)ccc(F)c12 [US10227350, Compound 76] | 50 nM
9 | CNc1nccc(-c2cc(-c3nnc[nH]3)c3nc(C)n(-c4ccnc5c(F)ccc(F)c45)c3c2)c1F [US10227350, Compound 77] | 1400 nM
10 | Cc1cc(-c2cc(-c3nnc[nH]3)c3nc(C)n(-c4ccnc5c(F)ccc(F)c45)c3c2)cc(N)n1 [US10227350, Compound 90] | 341 nM
11 | Cc1nc2c(-c3nnc[nH]3)cc(-c3ccnc(N)c3Cl)cc2n1-c1ccnc2c(F)ccc(F)c12 [US10227350, Compound 91] | 19 nM
12 | Cc1nc2c(-c3nnc[nH]3)cc(-c3c(F)cnc(N)c3F)cc2n1-c1ccnc2c(F)ccc(F)c12 [US10227350, Compound 100] | 321 nM
13 | Cc1cc(-c2cc(-c3nnc[nH]3)c3nc(C)n(-c4ccnc5c(F)ccc(F)c45)c3c2)ncn1 [US10227350, Compound 155] | 62 nM
14 | Cc1nccc(-c2cc(-c3nnc[nH]3)c3nc(C)n(-c4ccnc5c(F)ccc(F)c45)c3c2)n1 [US10227350, Compound 156] | 12 nM

— BindingDB's records for doi:10.1021/acsmedchemlett.0c00095 (Gilead Sciences, 2020)
